Assay results from ChEMBL document CHEMBL1121573, “2-(Aminomethyl)phenols, a new class of saluretic agents. 1. Effects of nuclear substitution” (J Med Chem, 1980).
Values joined by “and” are separate entries in the source; they are usually repeats but may differ in a detail not shown here. Equal entries are not always repeated.

Assays:
[1] = tested on: Rattus norvegicus; assay: Maximum fall in mean arterial blood pressure was measured in SH rats when compound was administered at 0.078 mg/kg perorally; format: functional; conditions: route oral
[2] = tested on: Rattus norvegicus; assay: Oral diuretic activity was evaluated by measuring K+ excretion in Rat at 3 mg/kg after po administration; conditions: in vivo
[3] = tested on: Canis familiaris; assay: Oral diuretic activity was evaluated by measuring Cl- excretion in dog at 0.625 mg/kg after ip administration; format: ADME, organism-based, Canis lupus familiaris, Urine; design: dose 0.625 mg/kg, route intraperitoneal; conditions: in vivo
[4] = tested on: Rattus norvegicus; assay: Oral diuretic activity was evaluated by measuring Cl- excretion in Rat at 27 mg/kg after ip administration; format: ADME, organism-based, Urine; design: dose 27 mg/kg, route intraperitoneal; conditions: in vivo
[5] = tested on: Canis familiaris; assay: Oral diuretic activity was evaluated by measuring K+ excretion in dog at 5 mg/kg after ip administration; format: ADME, organism-based, Canis lupus familiaris, Urine; design: dose 5 mg/kg, route intraperitoneal; conditions: in vivo
Method in brief: (§1)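 Spontaneous urine was pooled with bladder urine collected by catheterization at 6 h. Volume was measured and Na+, K+ and Cl− were determined by standard methods. Values are geometric means.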

[6] = tested on: Canis familiaris; assay: Oral diuretic activity was evaluated by measuring K+ excretion in dog at 2 mg/kg after ip administration; format: ADME, organism-based, Canis lupus familiaris, Urine; design: dose 2 mg/kg, route intraperitoneal; conditions: in vivo; method in brief: as §1
[7] = tested on: Canis familiaris; assay: Oral diuretic activity was evaluated by measuring Na+ excretion in dog at 0.625 mg/kg after ip administration; format: ADME, organism-based, Canis lupus familiaris, Urine; design: dose 0.625 mg/kg, route intraperitoneal; conditions: in vivo; method in brief: as §1
[8] = tested on: Rattus norvegicus; assay: Maximum fall in mean arterial blood pressure was measured in SH rats when compound was administered at 0.312 mg/kg perorally; format: functional; conditions: route oral
[9] = tested on: Canis familiaris; assay: Oral diuretic activity was evaluated by measuring Na+ excretion in dog at 2 mg/kg after […]; format: ADME, organism-based, Canis lupus familiaris, Urine; design: dose 2 mg/kg; conditions: in vivo
Method in brief: (§2)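 Dogs; spontaneous urine was pooled with bladder urine drained by catheter at the end of 6 h. Urine volume was measured, and aliquots were assayed for Na+, K+ and Cl− by standard methods. Values are geometric means, expressed as mequiv over 0–6 h.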

[10] = tested on: Canis familiaris; assay: Oral diuretic activity was evaluated by measuring K+ excretion in dog at 0.312 mg/kg after ip administration; format: ADME, organism-based, Canis lupus familiaris, Urine; design: dose 0.312 mg/kg, route intraperitoneal; conditions: in vivo
[11] = tested on: Canis familiaris; assay: Oral diuretic activity was evaluated by measuring Cl- excretion in dog at 5 mg/kg after ip administration; format: ADME, organism-based, Canis lupus familiaris, Urine; design: dose 5 mg/kg, route intraperitoneal; conditions: in vivo
[12] = tested on: Canis familiaris; assay: Oral diuretic activity was evaluated by measuring Na+ excretion in dog at 0.312 mg/kg after ip administration; format: ADME, organism-based, Canis lupus familiaris, Urine; design: dose 0.312 mg/kg, route intraperitoneal; conditions: in vivo; method in brief: as §1
[13] = tested on: Rattus norvegicus; assay: Maximum fall in mean arterial blood pressure was measured in SH rats when compound was administered at […] mg/kg perorally; format: functional; conditions: route oral
[14] = tested on: Rattus norvegicus; assay: Oral diuretic activity was evaluated by measuring Cl- excretion in Rat at 81 mg/kg after ip administration; format: ADME, organism-based, Urine; design: dose 81 mg/kg, route intraperitoneal; conditions: in vivo
[15] = tested on: Canis familiaris; assay: Oral diuretic activity was evaluated by measuring K+ excretion in dog at 0.625 mg/kg after […]; format: ADME, organism-based, Canis lupus familiaris, Urine; design: dose 0.625 mg/kg; conditions: in vivo; method in brief: as §1
[16] = tested on: Canis familiaris; assay: Compound administered intravenously was evaluated for salidiuretic activity measured as sodium ion excretion in Dog; format: ADME, organism-based, Canis lupus familiaris, Urine; design: unit not given beside the values; conditions: in vivo, iv
Method in brief: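 Conditioned female mongrel dogs, postabsorptive, water-loaded (500 mL po) 1 h before sodium pentobarbital anesthesia (30 mg/kg iv). Bladder catheter; creatinine 4 g sc; phosphate–mannitol buffer pH 7.4 infused (3.0 mL/min) throughout. […] Urine Na+ measured; response scored 0–6.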

[17] = tested on: Canis familiaris; assay: Oral diuretic activity was evaluated by measuring Cl- excretion in dog at 2 mg/kg after ip administration; format: ADME, organism-based, Canis lupus familiaris, Urine; design: dose 2 mg/kg, route intraperitoneal; conditions: in vivo
[18] = tested on: Rattus norvegicus; assay: Oral diuretic activity was evaluated by measuring Cl- excretion in Rat at 3 mg/kg after ip administration; format: ADME, organism-based, Urine; design: dose 3 mg/kg, route intraperitoneal; conditions: in vivo
[19] = tested on: Rattus norvegicus; assay: Compound administered orally was evaluated for salidiuretic activity measured as sodium ion excretion in Rat; format: ADME, organism-based, Urine; conditions: in vivo, po
Method in brief: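 Female Charles-River rats (150–170 g), overnight on sugar diet with water ad libitum. Compound dissolved in DMF, diluted with water containing Tween 80 (final 4% DMF), given po in 5.0 mL; concurrent vehicle placebo. Three rats per metabolism cage; 0–5 h urine analysed for Na+, K+, Cl-. Values: mequiv × 100 per cage, geometric means of three cages per dose; scored 0–6 by Na+.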

[20] = species: Rattus norvegicus; assay: Time taken for the decrease in arterial pressure was measured; format: functional, Artery
[21] = tested on: Canis familiaris; assay: Oral diuretic activity was evaluated by measuring Na+ excretion in dog at 5 mg/kg after ip administration; format: ADME, organism-based, Canis lupus familiaris, Urine; design: dose 5 mg/kg; conditions: in vivo; method in brief: as §2
[22] = tested on: Canis familiaris; assay: Oral diuretic activity was evaluated by measuring Cl- excretion in dog at 0.312 mg/kg after ip administration; format: ADME, organism-based, Canis lupus familiaris, Urine; design: dose 0.312 mg/kg, route intraperitoneal; conditions: in vivo

CC(C)(C)c1cc(I)c(O)c(CN)c1.Cl
MAP [1]: 16 mmHg
Diuretic activity [2]: 0.51
Diuretic activity [3]: 30.3
Diuretic activity [4]: 4.35
Diuretic activity [5]: 9.9
Diuretic activity [6]: 9.3
Diuretic activity [7]: 22.3
MAP [8]: 26 mmHg
Diuretic activity [9]: 44.9
Diuretic activity [10]: 4.34
Diuretic activity [11]: 69.6
Diuretic activity [12]: 13.76
MAP [13]: 38 mmHg
Diuretic activity [14]: 4.89
Diuretic activity [15]: 5.1
Diuretic activity [16]: 6
Diuretic activity [17]: 57
Diuretic activity [18]: 2.11
Diuretic activity [19]: 6
Duration [20]: 18 h and >24 h
Diuretic activity [21]: 56.8
Diuretic activity [22]: 19.28
